Results: ChEMBL document CHEMBL1150769, “Aroyl hydrazones of 2-phenylindole-3-carbaldehydes as novel antimitotic agents” (Bioorg Med Chem, 2008)
Active and inactive are the calls of the source. The calls are words filed in the database; no cut-off is given here.

What was measured:
U-87 MG [1] = assay: Effect on cell morphology in human U87 MG cells assessed as disruption of microtubule network at 10 nM by confocal fluorescence microscopy; format: functional, cell-based; details: U-87MG ATCC
Procedure, shortened: (§1)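 U-87 MG cells at 75% confluence in chamber slides treated 3 h at 37 °C (EtOH vehicle); fixed in 4% paraformaldehyde, permeabilized with 1% Triton X-100; α-tubulin immunostained (Cy5 secondary), nuclei with SYTOX Green; imaged by confocal laser scanning microscopy.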

MDA-MB-231 [2] = assay: Antiproliferative activity against human MDA-MB-231 cells after 4 days by microplate assay; format: functional, cell-based; details: MDA-MB-231, 96 h
Procedure, shortened: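 MDA-MB 231 cells grown in McCoy-5a with L-glutamine, gentamycin, NaHCO3 and 5% FCS; 2–3 days growth at 37 °C, 5% CO2 before compound in fresh medium (controls 0.1% DMF); about 4 days exposure; 1% glutaric dialdehyde fixation, 0.02% crystal violet, 70% EtOH elution, OD 578 nm; mean of two experiments with 16–24 replicates.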

MCF7 = assay: Antiproliferative activity against human MCF7 cells after 5 days by microplate assay; format: functional, cell-based; details: MCF7, 120 h
Procedure, shortened: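 MCF-7 cells grown in EMEM with sodium pyruvate, gentamycin, NaHCO3, phenol red and 10% FCS; seeded in 96-well plates and grown 2–3 days at 37 °C, 5% CO2, then medium with compound (DMF stock; controls 0.1% DMF) for 5 days; glutaric dialdehyde fixation, 0.02% crystal violet stain, ethanol extraction, OD 578 nm; mean of two experiments, 16–24 replicates.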

HL-60 [3] = assay: Antiproliferative activity against human HL60 cells after 48 hrs by MTT assay; format: functional, cell-based; details: HL-60, 48 h
Procedure, shortened: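 HL-60 human leukemia cells kept in log growth in RPMI 1640 with 10% FCS, penicillin G and streptomycin; treated for 48 h; growth read by MTT assay; IC50 = 50% and IC90 = 90% inhibition of cell growth; values given ± SD.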

[4] = Inhibition of tubulin polymerization at 5 uM by microplate assay
Procedure, shortened: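 Tubulin suspended in cold G-PEM buffer with 5% glycerol and depolymerised at 0 °C. It was added to compound that had been diluted 1:10 from DMSO stock into G-PEM in wells prewarmed to 37 °C. Turbidity was read at 355 nm every minute for 28–30 min at 37 °C. Solvent controls held 1% DMSO; colchicine (5 µM) and paclitaxel (2 µM) were run as references.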

HL-60 [5] = assay: Induction of apoptosis in human HL60 cells assessed as caspase 3 activation at 100 nM after 24 hrs; format: functional, cell-based
Procedure, shortened: (§2)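 HL-60 cells (3 million at 5 × 10^5 cells/mL) treated 24 h at 37 °C, 5% CO2; hypotonic Hepes/DTT/EDTA/CHAPS lysates on ice; Ac-DMQD-AMC (1.0 μM final) cleaved 60 min at 30 °C; released AMC separated by RP-HPLC, quantified fluorometrically (ex 355 or 400, em 435 nm) against AMC standards; activity in pmol/min/mg; means of three experiments ± SD.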

U373 MG [6] = assay: Antiproliferative activity against human U373 MG cells at 200 nM after 100 hrs; format: functional, cell-based; details: U-373MG ATCC
Procedure, shortened: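 Confluent (resting) U-373 MG cultures exposed to compound, with DMSO solvent controls, for up to ~150 h; crystal violet staining of fixed cells at various times; effect expressed as cytocidal effect (%) versus time.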

U373 MG [7] = assay: Antiproliferative activity against human U373 MG cells at 10 nM; format: functional, cell-based; details: U-373MG ATCC
Procedure, shortened: (§3)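 U-373 MG glioblastoma cells in EMEM-type medium with 5% FCS under permanent exposure to 10–200 nM; plates fixed with glutaric dialdehyde at various times, stored cold, then crystal violet stained together; absorbance expressed as corrected T/C = (T − C0)/(C − C0) × 100 (%).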

HL-60 [8] = assay: Induction of apoptosis in human HL60 cells assessed as increase in caspase 3 activation at 500 nM after 24 hrs; format: functional, cell-based; procedure, shortened: as §2
HL-60 [9] = assay: Induction of apoptosis in human HL60 cells assessed as increase in caspase 9 activation at 1 uM after 24 hrs; format: functional, cell-based
HL-60 [10] = assay: Induction of apoptosis in human HL60 cells assessed as increase in caspase 3 activation at 1 uM after 24 hrs; format: functional, cell-based
U373 MG [11] = assay: Antiproliferative activity against human U373 MG cells after 72 hrs; format: functional, cell-based; details: U-373MG ATCC
Procedure, shortened: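 Human U-373 MG glioblastoma cells grown in EMEM with sodium pyruvate, gentamycin, NaHCO3, phenol red and 5% FCS. Exposure was continuous at 10, 50, 100 and 200 nM, with DMF in the controls. Plates were fixed with glutaric dialdehyde at intervals and stained together with crystal violet. Absorbance read at 578 nm; corrected T/C% = (T − C0)/(C − C0) × 100.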

MDA-MB-231 [12] = assay: Cell cycle arrest in human MDA-MB-231 cells assessed as decrease in accumulation at G1/G0 phase after 24 hrs by flow cytometry; format: functional, cell-based
Procedure, shortened: (§4)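 MDA-MB 231 cells at 70–80% confluence in 75 cm2 flasks exposed 24 h (DMF vehicle, 0.1% final); trypsinized, fixed in ice-cold 70% EtOH, DNA extraction buffer, propidium iodide stain ≥30 min at room temperature; 8000–15,000 events analysed by flow cytometry for sub-G1, G1/G0, S and G2/M fractions; representative of two experiments.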

MDA-MB-231 [13] = assay: Cell cycle arrest in human MDA-MB-231 cells assessed as increase in accumulation at G2/M phase after 24 hrs by flow cytometry; format: functional, cell-based; procedure, shortened: as §4
[14] = Inhibition of tubulin polymerization at 5 uM by microplate assay
HL-60 [15] = assay: Induction of apoptosis in human HL60 cells assessed as increase in caspase 3 activation at 2.0 uM after 24 hrs; format: functional
U-87 MG [16] = assay: Effect on cell morphology in human U87 MG cells assessed as disruption of microtubule network at 50 nM by confocal fluorescence microscopy; format: functional, cell-based; details: U-87MG ATCC; procedure, shortened: as §1
U373 MG [17] = assay: Antiproliferative activity against human U373 MG cells at 50 nM after 72 hrs; format: functional, cell-based; details: U-373MG ATCC; procedure, shortened: as §3

Row | Compound | IC50 (MDA-MB-231 [2]) | IC50 (MCF7) | further results
1 | CC[C@]1(O)C[C@H]2CN(CCc3c([nH]c4ccccc34)[C@@](C(=O)OC)(c3cc4c(cc3OC)N(C=O)[C@H]3[C@@](O)(C(=O)OC)[C@H](OC(C)=O)[C@]5(CC)C=CCN6CC[C@]43[C@@H]65)C2)C1 [VINCRISTINE] | 0.006 µM | 0.002 µM | Activity (U-87 MG [1]): Active
2 | CCCCc1ccc2[nH]c(-c3ccc(OC)cc3)c(/C=N/NC(=O)c3ccccn3)c2c1 | 0.034 µM | 0.16 µM | IC50 (HL-60 [3]): 0.213 µM; IC90 (HL-60 [3]): 0.333 µM
3 | COc1cc2c(c(OC)c1OC)-c1ccc(OC)c(=O)cc1[C@@H](NC(C)=O)CC2 |  |  | Activity [4]: Active
4 | CCCCc1ccc2[nH]c(-c3ccc(C(F)(F)F)cc3)c(/C=N/NC(=O)c3ccc([N+](=O)[O-])cc3)c2c1 | 2.04 µM | 6.33 µM | 
5 | CCCCc1ccc2[nH]c(-c3ccc(OC)cc3)c(/C=N/NC(=O)c3ccc(OC)cc3)c2c1 | 0.061 µM | 0.226 µM | 
6 | CCCCc1ccc2[nH]c(-c3ccc(OC)cc3)c(/C=N/NC(=O)c3cccnc3)c2c1 | 0.035 µM | 0.075 µM | Activity (HL-60 [5]): Active; Activity (U373 MG [6]): Active; Activity (U373 MG [7]): Active; IC50 (HL-60 [3]): 0.05 µM; IC90 (HL-60 [3]): 0.115 µM
7 | CCCCc1ccc2[nH]c(-c3ccc(CC)cc3)c(/C=N/NC(=O)c3cccnc3)c2c1 | 0.053 µM | 0.1 µM | 
8 | CCCCc1ccc2[nH]c(-c3ccc(OC)cc3)c(/C=N/NC(=O)c3ccccc3OC)c2c1 | 0.021 µM | 0.071 µM | Activity (HL-60 [8]): Active; IC50 (HL-60 [3]): 0.074 µM; IC90 (HL-60 [3]): 0.142 µM
9 | CCCCc1ccc2[nH]c(-c3ccc(C(F)(F)F)cc3)c(/C=N/NC(=O)c3ccncc3)c2c1 | 0.094 µM | 0.1 µM | Activity (HL-60 [9]): Active; Activity (HL-60 [10]): Active
10 | C=C(C)[C@H]1Cc2c(ccc3c2O[C@@H]2COc4cc(OC)c(OC)cc4[C@@H]2C3=O)O1 |  |  | Activity (U373 MG [11]): Active
11 | CCCCc1ccc2[nH]c(-c3ccc(OC)cc3)c(/C=N/NC(=O)c3ccccc3)c2c1 | 0.032 µM | 0.13 µM | Activity (MDA-MB-231 [12]): Active; Activity (MDA-MB-231 [13]): Active
12 | CCCCc1ccc2[nH]c(-c3ccc(OC)cc3)c(/C=N/O)c2c1 | 0.04 µM | 0.212 µM | 
13 | CCCCc1ccc2[nH]c(-c3ccc(CC)cc3)c(/C=N/NC(=O)c3ccncc3)c2c1 | 0.08 µM | 0.15 µM | 
14 | CCCCc1ccc2[nH]c(-c3ccc(C(F)(F)F)cc3)c(/C=N/NC(=O)c3ccccc3)c2c1 | 0.3 µM | 0.46 µM | 
15 | CCCCc1ccc2[nH]c(-c3ccc(C(F)(F)F)cc3)c(/C=N/NC(=O)c3cccnc3)c2c1 | 0.097 µM | 0.26 µM | 
16 | CCCCc1ccc2[nH]c(-c3ccc(OC)cc3)c(/C=N/NC(=O)c3ccc([N+](=O)[O-])cc3)c2c1 | 0.115 µM | 0.312 µM | 
17 | CC(=O)O[C@H]1C(=O)[C@@]2(C)[C@H]([C@H](OC(=O)c3ccccc3)[C@]3(O)C[C@H](OC(=O)[C@H](O)[C@@H](NC(=O)c4ccccc4)c4ccccc4)C(C)=C1C3(C)C)[C@]1(OC(C)=O)CO[C@@H]1C[C@@H]2O |  |  | Activity [14]: Active
18 | CCCCc1ccc2[nH]c(-c3ccc(OC)cc3)c(/C=N/NC(=O)c3ccncc3)c2c1 | 0.029 µM | 0.069 µM | 
19 | COc1cc([C@@H]2c3cc4c(cc3[C@@H](O[C@@H]3O[C@@H]5CO[C@@H](C)O[C@H]5[C@H](O)[C@H]3O)[C@H]3COC(=O)[C@H]23)OCO4)cc(OC)c1O [ETOPOSIDE] |  |  | Activity (HL-60 [15]): 3.37; IC50 (HL-60 [3]): 0.315 µM
20 | CCCCc1ccc2[nH]c(-c3ccc(C(F)(F)F)cc3)c(/C=N/NC(=O)c3ccc(Cl)cc3)c2c1 | 0.329 µM | 1.06 µM | 
21 | CCCCc1ccc2[nH]c(-c3ccc(OC)cc3)c(/C=N/NC(=O)c3cccc(OC)c3)c2c1 | 0.055 µM |  | 
22 | CCCCc1ccc2[nH]c(-c3ccc(C(F)(F)F)cc3)c(/C=N/NC(=O)c3ccc(OC)cc3)c2c1 | 0.284 µM | 0.618 µM | 
23 | COc1ccc(-c2[nH]c3ccc(C)cc3c2/C=N/NC(=O)c2ccncc2)cc1 | 0.29 µM | 0.2 µM | 
24 | CCCCc1ccc2[nH]c(-c3ccc(C(F)(F)F)cc3)c(/C=N/NC(=O)c3ccccn3)c2c1 | 0.26 µM | 0.31 µM | 
25 | CCCCc1ccc2[nH]c(-c3ccc(OC)cc3)c(/C=N/NC(=O)c3cccc(O)c3)c2c1 | 0.03 µM |  | 
26 | CCCCc1ccc2[nH]c(-c3ccc(OC)cc3)c(/C=N/NC(=O)c3ccc(Cl)cc3)c2c1 | 0.09 µM | 0.22 µM | 
27 | CCCCc1ccc2[nH]c(-c3ccc(OC)cc3)c(/C=N/NC(=O)c3ccc(F)cc3)c2c1 | 0.019 µM | 0.084 µM | Activity (HL-60 [8]): Active; Activity (U-87 MG [16]): inactive; Activity (U373 MG [6]): Active; IC50 (HL-60 [3]): 0.091 µM; IC90 (HL-60 [3]): 0.164 µM; Activity (U373 MG [17]): Active
